In ChEMBL document CHEMBL5137098, “Discovery of Substituted Di(pyridin-2-yl)-1,2,4-thiadiazol-5-amines as Novel Macrofilaricidal Compounds for the Treatment of Human Filarial Infections” (J Med Chem, 2022):
≈ marks a conversion by molar mass, not a printed value. Values belong to the molecule of their own block, whether it stands above or below them.

Tests used:
[1] = Mutagenicity in Salmonella typhimurium TA100 in presence of liver S9 fraction by AMES test; type: toxicity, subcellular; settings: salmonella enterica subsp. enterica serovar typhimurium
[2] = Metabolic stability in rat liver S9 fraction assessed as compound remaining at 3 uM measured at 60 mins by LC-MS/MS analysis; type: ADME, subcellular; settings: read-out: Stability
[3] = Mutagenicity in Salmonella typhimurium TA1535 in presence of liver S9 fraction by AMES test; type: toxicity, subcellular; settings: salmonella enterica subsp. enterica serovar typhimurium
[4] = Mutagenicity in Salmonella typhimurium TA97 in absence of liver S9 fraction by AMES test; type: toxicity; settings: salmonella enterica subsp. enterica serovar typhimurium
[5] = Mutagenicity in Salmonella typhimurium TA98 in presence of liver S9 fraction by AMES test; type: toxicity, subcellular; settings: salmonella enterica subsp. enterica serovar typhimurium
[6] = Mutagenicity in Salmonella typhimurium TA98 in absence of liver S9 fraction by AMES test; type: toxicity; settings: salmonella enterica subsp. enterica serovar typhimurium
[7] = Mutagenicity in Salmonella typhimurium TA97 in presence of liver S9 fraction by AMES test; type: toxicity, subcellular; settings: salmonella enterica subsp. enterica serovar typhimurium
Onchocerca volvulus = assay: Antiparasitic activity against Onchocerca volvulus L5 assessed as reduction in motility at 1 uM; design: scale not given: the % may be the effect or the level left
[8] = Mutagenicity in Salmonella typhimurium TA100 in absence of liver S9 fraction by AMES test; type: toxicity; settings: salmonella enterica subsp. enterica serovar typhimurium
[9] = Mutagenicity in Salmonella typhimurium TA1535 in absence of liver S9 fraction by AMES test; type: toxicity; settings: salmonella enterica subsp. enterica serovar typhimurium
[10] = Mutagenicity in Escherichia coli WP2 uvrA in presence of liver S9 fraction by AMES test; type: toxicity, subcellular
[11] = Metabolic stability in human liver S9 fraction assessed as compound remaining at 3 uM measured at 60 mins by LC-MS/MS analysis; type: ADME, subcellular; settings: read-out: Stability
[12] = Mutagenicity in Escherichia coli WP2 uvrA in absence of liver S9 fraction by AMES test; type: toxicity
Litomosoides sigmodontis [13] = assay: Antiparasitic activity against Litomosoides sigmodontis infected in BALB/c mouse assessed as reduction in worm burden at 30 mg/kg, po BID administered for 7 days; type: functional; design: scale not given: the % may be the effect or the level left; settings: time 7 day
[14] = Metabolic stability in human liver microsome assessed as compound remaining at 3 uM measured at 30 mins in presence of NADPH by LC-MS/MS analysis; type: ADME; settings: liver microsomes, read-out: Stability
Summary of the method: (§1)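 Liver microsomes at 0.3 mg/mL with 1 mM NADPH in 200 mM phosphate buffer plus 2 mM MgCl2, pH 7.4, at 37 °C. Substrate 3 µM, incubated 30 min, triplicate. Percent remaining measured by LC-MS/MS.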

[15] = Metabolic stability in rat liver microsome assessed as compound remaining at 3 uM measured at 30 mins in presence of NADPH by LC-MS/MS analysis; type: ADME; settings: liver microsomes, read-out: Stability; summary of the method: as §1
P-glycoprotein (human) = assay: Efflux ratio of apparent permeability in MDCK-II cells expressing human P-glycoprotein gene at 10 uM measured at 2 hrs by LC-MS/MS analysis; type: ADME, cell-based, Canis lupus familiaris; settings: dog, MDCK-MDR1
Litomosoides sigmodontis [16] = assay: Antiparasitic activity against Litomosoides sigmodontis infected in BALB/c mouse assessed as reduction in worm burden at 30 mg/kg, po BID administered for 6 days; type: functional; design: scale not given: the % may be the effect or the level left; settings: time 6 day
[17] = Kinetic solubility of compound incubated for 24 hrs; type: physicochemical; settings: for Kinetic_solubility: 24 h
Summary of the method: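 10 mM DMSO stock diluted into buffer to 200 µM final, 2% DMSO, run in duplicate. Buffers were pH 7.4 0.1 M potassium phosphate, pH 2.2, 6.8 and 5. Shaken 24 h at room temperature in a filter plate, then filtered by positive pressure. Single-point calibration against DMSO standards.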

Onchocerca gutturosa = assay: Anti-filarial activity against Onchocerca gutturosa adult worms assessed as reduction in worm motility measured every 24 hrs for 5 days by olympus inverted microscopic analysis; type: functional, organism-based
Summary of the method: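 Adult worm motility read every 24 h, ending at 120 h. Serial 1-in-4 drug dilutions run to the activity endpoint. EC50 for motility reduction given as geomean, n=2.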

[18] = Octanol/water distribution coefficient, logD of the compound at pH 7.4 sonicated for 30 mins followed by 24 hrs shaking; type: physicochemical
Summary of the method: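 Octanol/pH 7.4 0.1 M potassium phosphate partition. Sample at 1000 uM from 10 mM DMSO stock, 10% DMSO final. Sonicated 30 min, then shaken 24 h at 750 rpm at room temperature. Plate centrifuged 3600 rpm for 30 min.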

Litomosoides sigmodontis [19] = assay: Antiparasitic activity against Litomosoides sigmodontis infected in BALB/c mouse assessed as reduction in worm burden at 30 mg/kg, sc BID administered for 7 days; type: functional; design: scale not given: the % may be the effect or the level left; settings: time 7 day
Litomosoides sigmodontis [20] = assay: Antiparasitic activity against Litomosoides sigmodontis infected in BALB/c mouse assessed as reduction in worm burden at 10 mg/kg, po qd administered for 7 days; type: functional; design: scale not given: the % may be the effect or the level left; settings: time 7 day
[21] = Metabolic stability in mouse liver microsome assessed as compound remaining at 3 uM measured at 30 mins in presence of NADPH by LC-MS/MS analysis; type: ADME; settings: liver microsomes, read-out: Stability; summary of the method: as §1
Litomosoides sigmodontis [22] = assay: Antiparasitic activity against Litomosoides sigmodontis infected in BALB/c mouse assessed as reduction in worm burden at 30 mg/kg, po TID administered for 5 days; type: functional; design: scale not given: the % may be the effect or the level left; settings: time 5 day
TK6 = assay: Cytotoxicity in human TK6 cells in presence of Aroclor 1254-induced rat liver S9 fraction by micronucleus test; type: toxicity, cell-based
Litomosoides sigmodontis [23] = assay: Antiparasitic activity against Litomosoides sigmodontis infected in Meriones assessed as reduction in worm burden at 15 mg/kg, sc BID administered for 7 days; type: functional; design: scale not given: the % may be the effect or the level left; settings: time 7 day

remaining at 1 h, 3 µM [2]: 79%
remaining at 1 h, 3 µM [11]: 86%
SMILES: CC(C)Oc1ccc(-c2nsc(Nc3ncccc3N(C)C)n2)nc1
Activity [1]: Non-Toxic
Activity [3]: Non-Toxic
Activity [4]: Non-Toxic
Activity [5]: Non-Toxic
Activity [6]: Non-Toxic
Activity [7]: Non-Toxic
Activity (Onchocerca volvulus): 100%
Activity [8]: Non-Toxic
Activity [9]: Non-Toxic
Activity [10]: Non-Toxic
Activity [12]: Non-Toxic

remaining at 1 h, 3 µM [2]: 82%
remaining at 1 h, 3 µM [11]: 99%
SMILES: CC(C)Oc1ccc(-c2nsc(Nc3ncccc3C(C)C)n2)nc1
Activity (Litomosoides sigmodontis [13]): 58.8%

remaining at 0.5 h, 3 µM [14]: 77%
remaining at 0.5 h, 3 µM [15]: 89%
SMILES: Cc1cccnc1Nc1nsc(-c2ccc(OC3CCOCC3)cn2)n1

remaining at 0.5 h, 3 µM [14]: 97%
remaining at 0.5 h, 3 µM [15]: 96%
SMILES: CC(C)Oc1cnc(-c2nsc(Nc3ncccc3C(C)C)n2)cc1C(F)(F)F

remaining at 0.5 h, 3 µM [14]: 98%
remaining at 0.5 h, 3 µM [15]: 93%
SMILES: CC(C)Oc1cnc(-c2nsc(Nc3ncccc3N(C)C)n2)cc1C(F)(F)F

remaining at 0.5 h, 3 µM [14]: 100%
remaining at 0.5 h, 3 µM [15]: 89%
SMILES: Cc1cccnc1Nc1nnc(-c2ccc(OC3CCOCC3)cn2)s1

remaining at 0.5 h, 3 µM [14]: 92%
remaining at 0.5 h, 3 µM [21]: 70%
SMILES: Cc1cccnc1Nc1n[nH]c(-c2ccc(OC3CCOCC3)cn2)n1

remaining at 0.5 h, 3 µM [14]: 96%
remaining at 0.5 h, 3 µM [15]: 90%
SMILES: Cc1cccnc1Nc1nc(-c2ncc(OC(C)C)cn2)ns1

remaining at 0.5 h, 3 µM [14]: 90%
remaining at 0.5 h, 3 µM [15]: 78%
SMILES: COc1ccc(Nc2nc(-c3ccccn3)ns2)nc1
Activity (Litomosoides sigmodontis [22]): 50.1%

remaining at 0.5 h, 3 µM [14]: 91%
remaining at 0.5 h, 3 µM [15]: 90%
SMILES: Cc1cccnc1Nc1nc(-c2cc(C(=O)N(C)C)c(OC(C)C)cn2)ns1

remaining at 1 h, 3 µM [2]: 100%
remaining at 1 h, 3 µM [11]: 94%
SMILES: Cc1nccnc1Nc1nc(-c2ccc(OC(C)C)cn2)ns1
Activity (TK6): Non-Toxic

The next lines start with the molecule.

SMILES: CC(C)Oc1ccc(-c2nsc(Nc3ncccc3C(=O)N(C)C)n2)nc1
efflux ratio at 2 h, 10 µM (P-glycoprotein (human)): 11

SMILES: CC(C)c1ccnc(-c2nsc(Nc3cc(C(F)(F)F)ccn3)n2)c1
remaining at 1 h, 3 µM [2]: 45%
Activity (Litomosoides sigmodontis [16]): 46%
remaining at 1 h, 3 µM [11]: 65%

SMILES: Cc1cccnc1-c1nsc(Nc2ccc(N3CCCC3)cn2)n1
solubility kinetic at 24 h ([17]; read-out: Kinetic_solubility): 2.17 µM (≈ 0.734 µg/mL)
remaining at 1 h, 3 µM [2]: 61%
EC50 (Onchocerca gutturosa): 40 nM
remaining at 1 h, 3 µM [11]: 86%
logD at 24.5 h [18]: 2.65

SMILES: CC(C)Oc1cnc(-c2nsc(Nc3ncccc3N3CCCC3=O)n2)cc1C(F)(F)F
efflux ratio at 2 h, 10 µM (P-glycoprotein (human)): 3.9

SMILES: CC(C)Oc1ccc(-c2nsc(Nc3ncccc3C(N)=O)n2)nc1
efflux ratio at 2 h, 10 µM (P-glycoprotein (human)): 4.6

SMILES: Cc1cccnc1Nc1nc(-c2ccc(OC3CCN(C4CC4)CC3)cn2)ns1
remaining at 1 h, 3 µM [2]: 76%
Activity (Litomosoides sigmodontis [19]): 85.5%
remaining at 1 h, 3 µM [11]: 83%

SMILES: Cc1cccnc1Nc1nc(-c2ccc(OC(C)C)cn2)ns1
remaining at 1 h, 3 µM [2]: 100%
Activity (Litomosoides sigmodontis [20]): 58.8%
remaining at 1 h, 3 µM [11]: 100%

SMILES: CC(=O)N(C)c1cc(C(F)(F)F)cnc1Nc1nc(-c2cc(OC(C)C)ccn2)ns1
Kinetic_solubility [17]: 0.4 µM
efflux ratio at 2 h, 10 µM (P-glycoprotein (human)): 15.2

SMILES: CC(C)Oc1cnc(-c2nsc(Nc3ncccc3N(C)C(=O)C3CC3)n2)cc1C(F)(F)F
efflux ratio at 2 h, 10 µM (P-glycoprotein (human)): 2.2

SMILES: CN(C)c1cccnc1Nc1nc(-c2ccc(OC3CC3)cn2)ns1
remaining at 1 h, 3 µM [2]: 91%
Activity (Onchocerca volvulus): 100%
remaining at 1 h, 3 µM [11]: 100%

SMILES: Cc1cccnc1Nc1nnc(-c2ccc(OC3CCOCC3)cn2)o1
remaining at 0.5 h, 3 µM [14]: 83%
remaining at 0.5 h, 3 µM [15]: 39%

SMILES: CC(C)c1cccnc1Nc1nc(-c2ccc(OC3CC3)cn2)ns1
Kinetic_solubility [17]: 0.2 µM
remaining at 1 h, 3 µM [2]: 78%
Activity (Onchocerca volvulus): 100%
remaining at 1 h, 3 µM [11]: 39%

SMILES: CC(=O)N(C)c1cccnc1Nc1nc(-c2cc(C(F)(F)F)c(OC(C)C)cn2)ns1
efflux ratio at 2 h, 10 µM (P-glycoprotein (human)): 4.5

SMILES: CC(=O)N(C)c1cc(C(F)(F)F)cnc1Nc1nc(-c2ccc(OC(C)C)cn2)ns1
efflux ratio at 2 h, 10 µM (P-glycoprotein (human)): 4.1

SMILES: CC(=O)N(C)c1cc(C(F)(F)F)cnc1Nc1nc(-c2cc(C(C)C)ccn2)ns1
efflux ratio at 2 h, 10 µM (P-glycoprotein (human)): 8.4

SMILES: CC(=O)N(C)c1cccnc1Nc1nc(-c2ccc(OC(C)C)cn2)ns1
Activity (Litomosoides sigmodontis [23]): 58.9%
Activity [1]: Non-Toxic
Activity [3]: Non-Toxic
Activity [4]: Non-Toxic
Activity [5]: Non-Toxic
Activity [6]: Non-Toxic
Activity [7]: Non-Toxic
Activity [8]: Non-Toxic
Activity [9]: Non-Toxic
Activity [10]: Non-Toxic
Activity [12]: Non-Toxic

SMILES: Cc1cccnc1Nc1nc(-c2ccc(OC3CC3)cn2)ns1
remaining at 1 h, 3 µM [2]: 61%
Activity (Onchocerca volvulus): 100%
remaining at 1 h, 3 µM [11]: 76%
